These results are taken from ChEMBL document CHEMBL4350963, “Discovery and Lead-Optimization of 4,5-Dihydropyrazoles as Mono-Kinase Selective, Orally Bioavailable and Efficacious Inhibitors of Receptor Interacting Protein 1 (RIP1) Kinase” (J Med Chem, 2019).

The structures appear in SMILES notation. Converted amounts (≈) assume the structure as drawn.

The nature of data set [1]: Cmax in rat at 2 mg/kg, po. Also noted: dose 2 mg/kg, route oral. In kind it is ADME, organism-based. The conditions noted are these: in vivo. In short, it runs like this:
(§1)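 Rat pharmacokinetics: the iv arm was dosed at 1 mg/kg in 5% DMSO/20% Cavitron aqueous solution. The oral arm was dosed at 2 mg/kg in 5% DMSO/6% Cavitron aqueous solution. Bioavailability was calculated non-crossover, from average exposures in separate oral and iv studies.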

Data set [2] can be described thus: AUC (0 to infinity) in rat at 1 mg/kg, iv. In kind it is ADME, organism-based. Also noted: dose 1 mg/kg, time infinity, route intravenous. The settings on record: in vivo. In short, it runs like this:
as §1

Data set [3] can be described thus: Tmax in rat at 2 mg/kg, po. In kind it is ADME, organism-based. The settings on record: in vivo.
The nature of data set [4]: Chromatographic hydrophobicity index, log D of the compound at pH 7.4 by reverse-phase HPLC analysis. In kind it is physicochemical. The conditions noted are these: buffer. In outline: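 Log D at pH 7.4 was calculated from the retention time on a fast-gradient reverse-phase HPLC run.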
The nature of data set [5]: Time at which mouse plasma concentration stays above in vitro IC50 for RIP1 in mouse L929 cells assessed as reduction in TNFalpha/QVD-Oph-induced necroptosis in mouse at 10 mg/kg/day added to chow pellets. In kind it is ADME, organism-based. The settings on record: in vivo.
Data set [6] is described as follows: Time at which mouse plasma concentration stays above in vitro IC90 for RIP1 in mouse L929 cells assessed as reduction in TNFalpha/QVD-Oph-induced necroptosis in mouse at 100 mg/kg/day added to chow pellets. In kind it is ADME, organism-based. The conditions noted are these: in vivo.
Data set [7] can be described thus: Volume of distribution at steady state in rat at 1 mg/kg, iv. In kind it is ADME, organism-based. The conditions noted are these: in vivo, read-out: Vdss.
Data set [8] in a line: Oral bioavailability in rat at 2 mg/kg. Format: ADME, organism-based. The conditions noted are these: in vivo.
Data set [9] in a line: Unbound brain to blood concentration ratio in C57BL/6 mouse at 9.6 to 96 mg/kg/day added to chow pellets. In kind it is ADME, organism-based. The conditions noted are these: po, read-out: K(p,uu,brain).
Data set [10] in a line: Oral bioavailability in minipig at 2 mg/kg. In kind it is ADME, organism-based, Sus scrofa. The settings on record: pig, in vivo.
Data set [11] in a line: AUC (0 to infinity) in minipig at 1 mg/kg, iv. The settings on record: pig, in vivo. In kind it is ADME, organism-based, Sus scrofa. Also noted: dose 1 mg/kg, route intravenous, time infinity.
Data set [12] can be described thus: Tmax in mouse at 30 mg/kg, po. In kind it is ADME, organism-based. The conditions noted are these: in vivo.
Data set [13] is described as follows: Solubility of the compound in fasted state simulated intestinal fluid measured after 4 hrs. In kind it is physicochemical.
A short description of data set [14]: Volume of distribution at steady state in mouse at 2 mg/kg, iv. Format: ADME, organism-based. The settings on record: in vivo, read-out: Vdss.
Data set [15] is described as follows: Cmax in monkey at 2 mg/kg, po. Format: ADME, organism-based, Macaca mulatta. Also noted: dose 2 mg/kg, route oral. The conditions noted are these: rhesus monkey, in vivo.
Data set [16] is described as follows: AUC (0 to infinity) in mouse at 2 mg/kg, iv. Format: ADME, organism-based. Also noted: dose 2 mg/kg, time infinity, route intravenous. The conditions noted are these: in vivo.
Data set [17] in a line: Volume of distribution at steady state in monkey at 1 mg/kg, iv. Format: ADME, organism-based, Macaca mulatta. The settings on record: rhesus monkey, in vivo, read-out: Vdss.
The nature of data set [18]: Tmax in monkey at 2 mg/kg, po. Format: ADME, organism-based, Macaca mulatta. The settings on record: rhesus monkey, in vivo.
Data set [19] is described as follows: Oral bioavailability in monkey at 2 mg/kg. In kind it is ADME, organism-based, Macaca mulatta. The conditions noted are these: rhesus monkey, in vivo.
The nature of data set [20]: Cmax in minipig at 2 mg/kg, po. In kind it is ADME, organism-based, Sus scrofa. Also noted: dose 2 mg/kg, route oral. The settings on record: pig, in vivo.
Data set [21] is described as follows: AUC (0 to infinity) in monkey at 1 mg/kg, iv. In kind it is ADME, organism-based, Macaca mulatta. The settings on record: rhesus monkey, in vivo. Also noted: dose 1 mg/kg, time infinity, route intravenous.
Data set [22] in a line: Volume of distribution at steady state in minipig at 1 mg/kg, iv. In kind it is ADME, organism-based, Sus scrofa. The conditions noted are these: pig, in vivo, read-out: Vdss.
Data set [23] is described as follows: Cmax in mouse at 30 mg/kg, po. In kind it is ADME, organism-based. Also noted: dose 30 mg/kg, route oral. The conditions noted are these: in vivo. In outline: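 Mouse pharmacokinetics: the iv arm received 2 mg/kg in 5% DMSO/20% Cavitron aqueous solution. The oral arm received 30 mg/kg as a suspension in 1% aqueous methylcellulose.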
The nature of data set [24]: Tmax in minipig at 2 mg/kg, po. The conditions noted are these: pig, in vivo. Format: ADME, organism-based, Sus scrofa.

For orientation: Cmax means the peak of the concentration-time curve. What is called AUC(0-inf) is the area under the concentration-time curve extrapolated to infinity. As usually defined, the Tmax is the time at which the peak concentration occurs. By chromatographic logD is commonly meant a lipophilicity value derived from retention on a column. In data set [1], `N#Cc1cc(N2CCC(C(=O)N3N=CC[C@H]3c3cc(F)cc(F)c3)CC2)ncn1` displayed a Cmax of 215 ng/mL. The same compound registered an AUC(0-inf) in data set [2] of 410 ng·h/mL. The time to peak (Tmax) in data set [3] was 30 min. This compound yielded a chromatographic logD in data set [4] of 5. Moreover, the Time in data set [5] and in data set [6] was > 24 h in each case. Further, in data set [7], the Vd amounted to 4.6 L/kg. For the same compound, the bioavailability in [8] came out at 88%. The Kp uu in data set [9] is 2.5.

The solubility is the concentration that dissolves in the medium under given conditions. `Cc1nnc(N2CCC(C(=O)N3N=CC[C@H]3c3cc(F)cc(F)c3)CC2)o1`: the bioavailability was determined as 65% in data set [10], 40% in data set [19] and 130% in data set [8]. Further, the Cmax in data set [1] amounted to 1100 ng/mL; in [15], 480 ng/mL; in [20], 576 ng/mL; in data set [23], 5410 ng/mL. Further, the AUC(0-inf) in data set [11] was found to be 1300 ng·h/mL; in data set [2], 1300 ng·h/mL; in data set [16] it was 1100 ng·h/mL; in data set [21], 3100 ng·h/mL. Further, the Tmax in [12] is 30 min; in data set [3] it was 25 min; in data set [18], 120 min; in data set [24] it was 80 min. The solubility at 4 h in data set [13] is 250 µg/mL (≈ 666 µM). The Vd came out at 1.8 L/kg in data set [14], 1.1 L/kg in [17], 1.3 L/kg in [7] and 1.3 L/kg in data set [22]. The compound also returned a chromatographic logD in [4] of 3.6.
